# Only some compounds are listed: those with a hit (about 1.8% of all), similar ones and a draw of the others.
# NPY1 pot ag: human NPY-Y1 potentiation or agonism, primary screen; P25929; NPY-Y1 expressing cells, potentiator/agonist activation; activation, % at 3.6 µM; 220,000 compounds, 0.37% hits; AID 1304; in the data active = activation above about 33%, passing the limit was not always enough;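 note: cells stimulated with NPY at EC10 then isoproterenol at EC100; 0% = low agonist plus stimulus and 100% = saturating agonist plus stimulus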
# Target sequence (P25929 whole entry, looked up): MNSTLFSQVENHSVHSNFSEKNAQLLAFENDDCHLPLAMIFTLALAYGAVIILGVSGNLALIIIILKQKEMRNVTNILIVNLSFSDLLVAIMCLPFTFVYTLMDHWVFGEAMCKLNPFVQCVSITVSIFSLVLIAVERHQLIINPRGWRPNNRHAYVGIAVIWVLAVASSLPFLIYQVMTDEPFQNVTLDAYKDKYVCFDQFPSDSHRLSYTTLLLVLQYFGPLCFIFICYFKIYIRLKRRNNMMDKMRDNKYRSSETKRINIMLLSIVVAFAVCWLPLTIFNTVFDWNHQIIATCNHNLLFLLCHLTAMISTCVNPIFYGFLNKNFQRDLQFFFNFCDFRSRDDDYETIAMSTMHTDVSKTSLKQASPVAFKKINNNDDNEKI
# NPY2 pot ag: human NPY-Y2 potentiation or agonism, primary screen; AID 1359; cells expressing NPY-Y2, potentiator/agonist read-out; P49146; activation, % at 3.6 µM; 220,000 compounds, 0.45% hits; in the data active = activation above about 27%;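 note: cells stimulated with NPY near EC25 plus isoproterenol at EC100; 0% = vehicle plus submaximal agonist and 100% = vehicle plus saturating agonist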
# Target sequence (P49146 whole entry, looked up): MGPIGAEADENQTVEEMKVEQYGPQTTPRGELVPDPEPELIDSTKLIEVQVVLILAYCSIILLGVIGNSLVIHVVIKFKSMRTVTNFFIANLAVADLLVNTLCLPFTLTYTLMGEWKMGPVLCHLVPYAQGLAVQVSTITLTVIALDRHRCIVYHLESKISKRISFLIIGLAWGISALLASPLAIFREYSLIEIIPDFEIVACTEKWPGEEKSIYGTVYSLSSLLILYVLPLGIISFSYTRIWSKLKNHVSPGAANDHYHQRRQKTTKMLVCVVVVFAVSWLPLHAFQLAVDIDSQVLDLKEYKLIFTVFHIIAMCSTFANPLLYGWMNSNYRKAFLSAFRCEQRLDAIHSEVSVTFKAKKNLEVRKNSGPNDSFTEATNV
# NPY-Y1 antag: NPY-Y1 (human) receptor antagonism; inhibition, % at 3.6 µM; 200,000 compounds, 1% hits; P25929; HEK293-CNG Y1 cells, membrane potential fluorescence; NPY at EC95, then isoproterenol;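 active = inhibition above the campaign mean inhibition of all tested compounds plus 3 SD, cut at about 20% in these data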;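 note: 0% = DMSO wells given NPY plus isoproterenol and 100% = isoproterenol alone without NPY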
#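 Material: HEK293 cells co-expressing NPY Y1 receptor and cyclic-nucleotide gated channel. Timing: compound incubation 1 h at room temperature, readout 45 min post-stimulation. Signal: fluorescence, membrane potential probe.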
# NPY-Y2 antag: NPY-Y2 (human) receptor antagonism; P49146; NPY-Y2 expressing cells, antagonist mode; inhibition, % at 2.7 µM; 140,000 compounds, 0.99% hits; AID 793; in the data active = inhibition above about 17%;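 note: 0% = vehicle with agonist challenge and 100% = reference antagonist with challenge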
# NPY-Y2 pot conf: human NPY-Y2 potentiation or agonism, confirmation | shares compounds with NPY2 pot ag | cell-based NPY-Y2 potentiator/agonist assay | activation, % at 3.6 µM | 450 compounds, 20% hits; in the data active = activation above about 33%
# NPY-Y1 potentiator: NPY-Y1 potentiation or agonism as NPY-Y2 counter-screen. shares compounds with NPY2 pot ag. Y1 HEK293-CNG cells, membrane potential fluorescence. activation, % at 3.6 µM. 450 compounds, 20% hits; in the data active = activation above about 45%;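 note: cells stimulated with submaximal NPY then isoproterenol with phosphodiesterase inhibitor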
# NPY-Y1 agonist 2: activates human NPY-Y1, counter-screen for NPY-Y2 potentiators; HEK293 Y1-CNGC, membrane potential fluorescence, agonism; AID 1702; shares compounds with NPY2 pot ag; 450 compounds, 37% hits; activation, % at 3.6 µM;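 active = activation above the mean of DMSO-only control wells plus 3 SD, cut at about 18% in these data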;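 note: cells stimulated with 1 µM isoproterenol plus the PDE inhibitor Ro 20-1724; 0% = isoproterenol with DMSO and no NPY and 100% = 40 nM NPY; Y1 agonists lower the membrane potential dye signal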
# CNGC inh: blocks CNG channel activity, counter-screen for NPY-Y2 potentiators. shares compounds with NPY2 pot ag. HEK293-CNG parental, isoproterenol cAMP, membrane potential fluorescence. inhibition, % at 3.6 µM. 450 compounds, 32% hits;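 active = inhibition above the control-well mean plus 3 SD of those wells, cut at about 22% in these data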;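 note: 0% = DMSO with isoproterenol and 100% = DMSO without isoproterenol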
# Y2 agonist ctr: counter-screen for NPY-Y2 potentiators: agonists of human NPY-Y2; shares compounds with NPY2 pot ag; HEK293 Y2/CNGC cells, membrane potential fluorescence, agonist mode; activation, % at 3.6 µM; 450 compounds, 56% hits; AID 1710;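 active = activation above the mean of solvent-only control wells plus 3 SD, cut at about 10% in these data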;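 note: cells stimulated by isoproterenol with no NPY added so direct agonism is tested; 0% = DMSO with isoproterenol alone and 100% = NPY at EC100 plus isoproterenol; agonism lowers probe fluorescence through less cAMP and CNG channel opening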
# An asterisk follows results filed as active; nt = no result shown.
SMILES,NPY1 pot ag,NPY2 pot ag,NPY-Y1 antag,NPY-Y2 antag,NPY-Y2 pot conf,NPY-Y1 potentiator,NPY-Y1 agonist 2,CNGC inh,Y2 agonist ctr
C[N+](C)(C)CCN1C(=O)CSC1=O,26.9,82.5*,nt,nt,-3.2,-1.4,-1.6,0.8,1.9
CCOC(=O)c1nc(Nc2ccc(Nc3ccccc3)cc2)c2ccccc2n1,13.5,32.8*,-7.5,nt,35.1*,36.5,9.6,18.9,32.8*
O=[N+]([O-])c1cc(C(F)(F)F)cc([N+](=O)[O-])c1Sc1n[nH]c(C(F)(F)F)n1,-13.5,-10.7,nt,nt,nt,nt,nt,nt,nt
Cc1[nH]c2ccccc2c1C(Nc1nccs1)c1ccncc1 (stereo unspecified),-8.0,26.7*,6.2,1.1,-5.3,2.8,-10.8,-3.5,-8.1
C=CCn1c(SCc2c(C)noc2C)nc2cc(C(=O)O)ccc2c1=O,15.5,-0.4,3.0,5.5,nt,nt,nt,nt,nt
Cc1ccc2nc(NC(=O)CN(C)S(=O)(=O)c3ccc(Br)s3)sc2c1,-5.9,5.7,-1.9,2.1,nt,nt,nt,nt,nt
CC1CCCC(NC(=O)COC(=O)CCc2ccccc2)C1C (stereo unspecified),-13.5,-7.0,8.9,nt,nt,nt,nt,nt,nt
NS(=O)(=O)c1ccc(NNC(=O)c2ccc(F)cc2F)cc1,3.9,-7.4,nt,nt,nt,nt,nt,nt,nt
Fc1ccc2c(c1)/C(=N/Nc1ccccn1)CCS2,-4.2,30.3*,1.3,nt,9.8,16.1,26.9*,16.6,21.9*
CN(C)NC(=S)NC1CC2CCC1C2 (stereo unspecified),-7.5,-6.9,nt,nt,nt,nt,nt,nt,nt
CC(C)NC(=S)N=Nc1c(O)[nH]c2ccc([N+](=O)[O-])cc12,23.0,34.7*,-1.4,nt,16.5,29.1,19.0*,17.0,22.1*
Cc1cc(Nc2ccccc2)nc(-c2ccccc2O)n1,1.2,33.8*,-6.4,-4.6,36.6*,42.6,28.7*,26.6*,37.1*
COc1ccc(NC(=S)NN(C)C(=S)Nc2ccc(OC)cc2)cc1,-5.2,-0.6,4.6,1.3,nt,nt,nt,nt,nt
Cc1ccc(-c2csc(N(CCc3ccccc3)C(=O)COc3ccccc3)n2)cc1,-15.7,-6.2,-1.2,0.6,nt,nt,nt,nt,nt
O=C(O)CC1(CC(=O)Nc2ccccc2N2CCOCC2)CCCC1,23.6,59.1*,nt,nt,-3.7,-7.6,-4.1,-5.0,-4.8
Cc1ccc(C(=O)NCC(=O)OC(C)C(=O)Nc2ccc(N(C)C)cc2)s1 (stereo unspecified),16.6,2.0,6.5,nt,nt,nt,nt,nt,nt
Cc1c(CN(C)C)c2c(n1Cc1ccccc1)C(=O)c1ccc(Br)cc1-2,26.2,27.5*,-2.7,-0.9,25.3,28.3,35.2*,24.0*,28.7*
O=C(CCl)NC(=O)NC12CC3CC(CC(C3)C1)C2,30.8,40.8*,-12.9,1.4,27.6,49.2*,34.6*,9.8,26.6*
CCOC(=O)c1c(NC(=O)COc2cccc3c2CCN(C)C3=O)sc2c1CCC2,4.7,6.6,-3.8,3.3,nt,nt,nt,nt,nt
O=c1cc(CN2CCc3ccccc32)c2ccc(O)cc2o1,-24.0,0.5,1.1,nt,nt,nt,nt,nt,nt
CC1CCN(CCOCCOc2ccc(Br)cc2Cl)CC1,-11.4,6.2,2.7,7.0,nt,nt,nt,nt,nt
Cc1ccc(-c2nc3ccc(Cl)cc3n2OC(C)C(=O)O)cc1 (stereo unspecified),-22.8,-17.8,-7.6,nt,nt,nt,nt,nt,nt
Cc1nc2ccc(F)cc2cc1C(=O)NCc1ccco1,3.8,21.6,8.1,-0.5,nt,nt,nt,nt,nt
COc1cc(OC)c(NC(=O)CCNS(=O)(=O)c2cc(Br)cnc2N)cc1Cl,20.3,48.0*,-4.2,-2.6,9.4,22.2,13.9,14.2,5.1
CCc1noc(C)c1C(=O)Nc1ncc(C)s1,25.4,31.9*,-1.2,1.9,-0.8,2.6,-1.1,2.4,-0.7
SMILES,NPY1 pot ag,NPY2 pot ag,NPY-Y1 antag,NPY-Y2 antag,NPY-Y2 pot conf,NPY-Y1 potentiator,NPY-Y1 agonist 2,CNGC inh,Y2 agonist ctr
O=C(Nc1ccc(S(=O)(=O)Nc2ncccn2)cc1)c1ccc(Br)s1,11.6,27.7*,-0.4,1.3,3.1,5.2,10.3,6.8,9.1
O=C(NCCCn1ccnc1)Nc1ccc(Cl)cc1,32.2,103.4*,-2.2,-0.6,4.9,10.4,0.4,7.0,10.6*
Cc1cc(C(F)(F)F)n2nc(-c3sccc3-n3cccc3)cc2n1,-9.2,-14.6,4.8,1.1,nt,nt,nt,nt,nt
COC(=O)c1n[nH]n(-c2cc(Cl)cc(Cl)c2)c1=O,-7.1,-34.5,nt,nt,nt,nt,nt,nt,nt
Clc1ccc(OCc2nnc(SCc3nc4ccccc4[nH]3)n2Cc2ccco2)cc1,40.7,40.4*,-7.8,1.0,6.1,-1.4,-4.6,10.3,14.4*
O=C(Cc1ccc([N+](=O)[O-])cc1)Nc1ccc(Cl)cc1,9.2,-2.5,-3.5,nt,nt,nt,nt,nt,nt
O=[N+]([O-])c1cc(Cl)cc(/C=N/Nc2nc3ccccc3s2)c1O,24.3,27.9*,-1.8,nt,60.2*,68.1*,69.3*,62.7*,66.2*
CC(C)NC[C@@H](O)c1ccc(O)c(O)c1,63.4,52.5*,-4.7,2.8,54.1*,51.0*,72.7*,57.4*,53.6*
O=C(NNC(=O)c1ccc2nonc2c1)Nc1ccc(Cl)cc1,-4.7,-21.9,nt,nt,nt,nt,nt,nt,nt
CC(SCC(=O)NC12CC3CC(CC(C3)C1)C2)C(=O)O (stereo unspecified),-10.8,3.9,0.3,3.9,nt,nt,nt,nt,nt
O=C(N/N=C/c1ccccc1O)C(=O)Nc1ccccn1,-1.4,-6.4,0.7,nt,nt,nt,nt,nt,nt
Cc1ccccc1Nc1c(-c2ccncc2)nc2ccc(Br)cn12,30.5,47.5*,-0.7,0.3,71.4*,76.3*,57.6*,52.9*,69.7*
COc1ccc2nc(NC(=O)CSc3nccc(C)n3)sc2c1,19.7,35.0*,-10.4,-6.3,24.6,45.9*,53.3*,39.9*,51.4*
CCN(CC)C(=O)c1cc2c(=O)n3ccccc3nc2s1,6.7,-12.9,-0.5,3.1,nt,nt,nt,nt,nt
O=C1NCCN(Cc2ccc(Cl)c(F)c2)C1CC(=O)N1CCCCO1 (stereo unspecified),-7.5,0.1,0.4,nt,nt,nt,nt,nt,nt
COc1ccccc1NS(=O)(=O)c1cccc(NC(=O)Nc2ccc(Cl)cc2)c1,18.6,31.3*,-8.6,nt,30.0,37.5,29.8*,31.9*,30.8*
CC(C)(C)NC(=O)CSc1ccc(C(C)(C)C)cc1,-7.6,2.4,6.2,-1.0,nt,nt,nt,nt,nt

# High-throughput results deposited in PubChem BioAssay by The Scripps Research Institute Molecular Screening Center.
